Results as given in ChEMBL document CHEMBL4680257, “Discovery of novel NF-кB inhibitor based on scaffold hopping: 1,4,5,6,7,8-hexahydropyrido[4,3-d]pyrimidine” (Eur J Med Chem, 2020).

Experiments:
HepG2 = experiment: Cytotoxicity against human HepG2 cells assessed as reduction in cell viability incubated for 24 hrs by MTT assay; format: functional, cell-based; conditions: HepG2, 24 h
Procedure, shortened: (§1)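 Cells kept at 37 °C in 5% CO₂. HepG2 grown in DMEM with 10% serum; HHL-5, LO2 and SMMC-7721 in 1640 medium with 10% serum. Seeded, grown 24 h, then exposed 24 h to 10, 5, 2.5, 1.25, 0.625 and 0.3125 µg/mL. MTT (5 mg/mL) added for 4 h at 37 °C; formazan dissolved in DMSO, OD read at 570 nm. IC50 averaged from three replicates.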

SMMC-7721 = experiment: Cytotoxicity against human SMMC-7721 cells assessed as reduction in cell viability incubated for 24 hrs by MTT assay; format: functional, cell-based; conditions: SMMC-7721, 24 h; procedure, shortened: as §1
[1] = Cytotoxicity against human HHL-5 cells assessed as reduction in cell viability incubated for 24 hrs by MTT assay; format: cell-based; conditions: HHL-5, 24 h; procedure, shortened: as §1
L02 = experiment: Cytotoxicity against human L02 cells assessed as reduction in cell viability incubated for 24 hrs by MTT assay; format: cell-based; conditions: L02, 24 h; procedure, shortened: as §1
RAW264.7 [2] = experiment: Cytotoxicity against mouse RAW264.7 cells assessed as reduction in cell viability at 5 uM incubated for 24 hrs by MTT assay; format: cell-based; conditions: raw264.7, 24 h
RAW264.7 [3] = experiment: Antiinflammatory activity against mouse RAW264.7 cells assessed as LPS-induced TNF-alpha at 5 uM pretreated for 2 hrs followed by LPS stimulation and measured after 22 hrs by ELISA (reference value: 0 %); format: functional; conditions: time 24 hrs
RAW264.7 [4] = experiment: Antiinflammatory activity against mouse RAW264.7 cells assessed as LPS-induced IL-6 at 5 uM pretreated for 2 hrs followed by LPS stimulation and measured after 22 hrs by ELISA relative to control (reference value: 0 %); format: functional; conditions: time 24 hrs
RAW264.7 [5] = experiment: Antiinflammatory activity against mouse RAW264.7 cells assessed as LPS-induced TNF-alpha at 30 uM pretreated for 2 hrs followed by LPS stimulation and measured after 22 hrs by ELISA (reference value: 0 %); format: functional; conditions: time 24 hrs
Procedure, shortened: (§2)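 Mouse RAW264.7 macrophages were pretreated with compound for 2 h, then stimulated with LPS (1.0 µg/mL) for 22 h. Culture medium was centrifuged at 1000 rpm for 10 min, and secreted TNF-α and IL-6 were each quantified by ELISA kit. Inhibition rates are means of three replicates.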

RAW264.7 [6] = experiment: Antiinflammatory activity against mouse RAW264.7 cells assessed as LPS-induced IL-6 at 30 uM pretreated for 2 hrs followed by LPS stimulation and measured after 22 hrs by ELISA (reference value: 0 %); format: functional; conditions: time 24 hrs; procedure, shortened: as §2

Row | Compound | IC50 (HepG2) | IC50 (SMMC-7721) | IC50 [1] | IC50 (L02) | Activity (RAW264.7 [2]) | inhibition at 5 µM (RAW264.7 [3]) | inhibition at 5 µM (RAW264.7 [4]) | inhibition at 30 µM (RAW264.7 [5]) | inhibition at 30 µM (RAW264.7 [6])
1 | Cl.NC1=NC(c2cccc(F)c2)C2=C(N1)/C(=C/c1cccc(F)c1)CN(S(=O)(=O)c1ccc(F)cc1)C2 (stereo unspecified) | 12.4 µM | 4.8 µM | 12.9 µM | 18.8 µM | Non-Toxic | 71.6% | 74.9% |  | 
2 | Cl.NC1=NC(c2ccc(F)cc2)C2=C(N1)/C(=C/c1ccc(F)cc1)CN(S(=O)(=O)c1ccc(C(F)(F)F)cc1)C2 (stereo unspecified) | 3.3 µM | 3.8 µM | 24.4 µM | 15.4 µM | Non-Toxic | 87.5% | 81.7% |  | 
3 | Cl.NC1=NC(c2ccc(F)cc2)C2=C(N1)/C(=C/c1ccc(F)cc1)CN(S(=O)(=O)c1ccc(F)cc1)C2 (stereo unspecified) | 4.1 µM | 17.1 µM | 11.1 µM | 13.3 µM | Non-Toxic | 72.3% | 71.4% |  | 
4 | Cl.NC1=NC(c2cccc(F)c2)C2=C(N1)/C(=C/c1cccc(F)c1)CN(S(=O)(=O)c1ccc(Br)cc1)C2 (stereo unspecified) | 10.6 µM | 6.3 µM | 13 µM | 10.1 µM | Non-Toxic | 69.3% | 71% |  | 
5 | Cc1ccc(S(=O)(=O)N2CC3=C(NC(N)=NC3c3ccc(F)cc3)/C(=C/c3ccc(F)cc3)C2)cc1.Cl (stereo unspecified) | 4.5 µM | 4.3 µM | 32.7 µM | 17.7 µM | Non-Toxic | 61.8% | 60.1% |  | 
6 | Cc1ccc(S(=O)(=O)N2CC3=C(NC(N)=NC3c3ccccc3F)/C(=C/c3ccccc3F)C2)cc1.Cl (stereo unspecified) | 13.1 µM | 7.3 µM | 9.6 µM | 11.5 µM | Non-Toxic | 44% | 56.8% |  | 
7 | Cl.N#Cc1ccc(S(=O)(=O)N2CC3=C(NC(N)=NC3c3cccc(F)c3)/C(=C/c3cccc(F)c3)C2)cc1 (stereo unspecified) | 3.5 µM | 4.2 µM | 18.9 µM | 17.2 µM | Non-Toxic | 74.5% | 73% |  | 
8 | Cl.NC1=NC(c2cccc(F)c2)C2=C(N1)/C(=C/c1cccc(F)c1)CN(S(=O)(=O)c1ccccc1)C2 (stereo unspecified) | 3.7 µM | 12.8 µM | 11.3 µM | 37.8 µM | Non-Toxic | 54% | 56.3% |  | 
9 | Cl.NC1=NC(c2cccc(F)c2)C2=C(N1)/C(=C/c1cccc(F)c1)CN(S(=O)(=O)c1ccc([N+](=O)[O-])cc1)C2 (stereo unspecified) | 30.6 µM | 12.3 µM | 30.5 µM | 42.4 µM | Non-Toxic | 58.8% | 78.5% |  | 
10 | Cl.NC1=NC(c2ccccc2F)C2=C(N1)/C(=C/c1ccccc1F)CN(S(=O)(=O)c1ccc(C(F)(F)F)cc1)C2 (stereo unspecified) | 3.9 µM | 3.5 µM | 20.8 µM | 22 µM | Non-Toxic | 84.4% | 82.3% |  | 
11 | CC(=O)Nc1ccc(S(=O)(=O)N2CC3=C(NC(N)=NC3c3ccccc3F)/C(=C/c3ccccc3F)C2)cc1.Cl (stereo unspecified) | 11.8 µM | 8.6 µM | 22.1 µM | 11.2 µM | Non-Toxic | 67.6% | 61.6% |  | 
12 | Cl.NC1=NC(c2ccccc2F)C2=C(N1)/C(=C/c1ccccc1F)CN(S(=O)(=O)c1ccc(Cl)cc1)C2 (stereo unspecified) | 12.2 µM | 4.9 µM | 9.1 µM | 11.5 µM | Non-Toxic | 83% | 81.5% |  | 
13 | Cc1ccc(S(=O)(=O)N2CC3=C(NC(N)=NC3c3cccc(F)c3)/C(=C/c3cccc(F)c3)C2)cc1.Cl (stereo unspecified) | 11.7 µM | 11.7 µM | 23.2 µM | 11.2 µM | Non-Toxic | 40.5% | 46.7% |  | 
14 | Cl.N#Cc1ccc(S(=O)(=O)N2CC3=C(NC(N)=NC3c3ccccc3F)/C(=C/c3ccccc3F)C2)cc1 (stereo unspecified) | 11.7 µM | 19 µM | 29 µM | 12 µM | Non-Toxic | 62.9% | 71.2% |  | 
15 | Cl.NC1=NC(c2ccc(F)cc2)C2=C(N1)/C(=C/c1ccc(F)cc1)CN(S(=O)(=O)c1ccc([N+](=O)[O-])cc1)C2 (stereo unspecified) | 9.4 µM | 19.1 µM | 10.3 µM | 12.5 µM | Non-Toxic | 65.9% | 66.8% |  | 
16 | Cl.NC1=NC(c2ccc(F)cc2)C2=C(N1)/C(=C/c1ccc(F)cc1)CN(S(=O)(=O)c1ccccc1)C2 (stereo unspecified) | 9.5 µM | 8 µM | 11.5 µM | 9.9 µM | Non-Toxic | 33.5% | 39.8% |  | 
17 | S=C(S)N1CCCC1 [PYRROLIDINE DITHIOCARBAMATE] |  |  |  |  |  |  |  | 66.5% | 56.9%
18 | Cl.NC1=NC(c2ccccc2F)C2=C(N1)/C(=C/c1ccccc1F)CN(S(=O)(=O)c1ccc(F)cc1)C2 (stereo unspecified) | 12.1 µM | 10 µM | 12 µM | 16.5 µM | Non-Toxic | 78.6% | 79.5% |  | 
